Results on 23 compounds are retold here after ChEMBL document CHEMBL1153025, “Triterpene glycosides from the underground parts of Caulophyllum thalictroides” (J Nat Prod, 2009).

Values after ≈ are worked out from the molar mass of the structure shown.

One test deals with HL-60. Kind of test: Cytotoxicity against human HL60 cells after 72 hrs by MTT assay. In kind it is functional, cell-based. The note with it: HL-60, 72 h. The essentials: (§1)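 HL-60 (JCRB 0085) cells in RPMI 1640 with 10% FBS, L-glutamine, penicillin G and streptomycin, seeded at 4 × 10^4 cells/mL, preincubated 24 h at 37 °C in 5% CO2. Sample added in EtOH-H2O (1:1) to final 0.1-20 µg/mL; vehicle in controls. After 72 h, MTT 4 h, centrifuged, formazan dissolved in DMSO. Mean ± SEM of three experiments in triplicate.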
Background: Tetrazolium assays rely on reduction of a dye to a coloured formazan, in cell work by metabolically active cells.
`CC1(C)CC[C@]2(C(=O)O)CC[C@]3(C)C(=CC[C@@H]4[C@@]5(C)CC[C@H](O[C@@H]6OC[C@H](O)[C@H](O)[C@H]6O)C(C)(C)[C@@H]5CC[C@]43C)[C@@H]2C1` had an IC50 of 3.4 µg/mL (≈ 5.77 µM).

Compound `CC1(C)CC[C@]2(C(=O)O)CC[C@]3(C)C(=CC[C@@H]4[C@@]5(C)CC[C@H](O[C@@H]6OC[C@H](O)[C@H](O)[C@H]6O[C@@H]6O[C@H](CO)[C@@H](O)[C@H](O)[C@H]6O)[C@@](C)(CO)[C@@H]5CC[C@]43C)[C@@H]2C1` returned an IC50 of 15.9 µg/mL (≈ 20.7 µM).

In the case of `CC1(C)CC[C@]2(C(=O)O)CC[C@]3(C)C(=CC[C@@H]4[C@@]5(C)CC[C@H](O[C@@H]6OC[C@H](O)[C@H](O)[C@H]6O)[C@@](C)(C=O)[C@@H]5CC[C@]43C)[C@@H]2C1`, the IC50 was found to be 4.8 µg/mL (≈ 7.96 µM).

As to `CC1(C)CC[C@]2(C(=O)O)[C@H](O)C[C@]3(C)C(=CC[C@@H]4[C@@]5(C)CC[C@H](O[C@@H]6OC[C@H](O)[C@H](O)[C@H]6O)C(C)(C)[C@@H]5CC[C@]43C)[C@@H]2C1`, the IC50 worked out at 5.6 µg/mL (≈ 9.26 µM).

In turn, `CC1(C)CC[C@]2(C(=O)O)[C@H](O)C[C@]3(C)C(=CC[C@@H]4[C@@]5(C)CC[C@H](O[C@@H]6OC[C@H](O)[C@H](O)[C@H]6O[C@@H]6O[C@H](CO)[C@@H](O)[C@H](O)[C@H]6O)C(C)(C)[C@@H]5CC[C@]43C)[C@@H]2C1` gave an IC50 of 11.8 µg/mL (≈ 15.4 µM).

In the case of `CC1(C)CC[C@]2(C(=O)O)CC[C@]3(C)C(=CC[C@@H]4[C@@]5(C)CC[C@H](O[C@@H]6OC[C@H](O)[C@H](O)[C@H]6O)C(C)(CO)[C@@H]5CC[C@]43C)[C@@H]2C1` (stereo partly drawn), 12.5 µg/mL (≈ 20.7 µM) corresponded to half-maximal inhibition (IC50).

`CC1(C)CC[C@]2(C(=O)O)CC[C@]3(C)C(=CC[C@@H]4[C@@]5(C)CC[C@H](O[C@@H]6OC[C@H](O)[C@H](O)[C@H]6O[C@@H]6O[C@H](CO)[C@@H](O)[C@H](O)[C@H]6O)C(C)(C)[C@@H]5CC[C@]43C)[C@@H]2C1` returned an IC50 of 10.8 µg/mL (≈ 14.4 µM).

`COc1cc([C@@H]2c3cc4c(cc3[C@@H](O[C@@H]3O[C@@H]5CO[C@@H](C)O[C@H]5[C@H](O)[C@H]3O)[C@H]3COC(=O)[C@H]23)OCO4)cc(OC)c1O` [ETOPOSIDE] came in with an IC50 of 0.26 µg/mL (≈ 0.442 µM).

A further test concerns HL-60. Kind of test: Cytotoxicity against human HL60 cells up to 20 ug/ml after 72 hrs by MTT assay. In kind it is functional, cell-based.
Conditions: not given
The method in brief: as §1
For `C[C@H]1[C@@H]2C3CC[C@@H]4[C@@]5(C)CC[C@H](O[C@@H]6OC[C@H](O)[C@H](O)[C@H]6O[C@@H]6O[C@H](CO)[C@@H](O)[C@H](O)[C@H]6O)C(C)(C)[C@@H]5CC[C@@]4(C)[C@]3(C)CC[C@@]2(C(=O)O)CC[C@@]1(C)O` (stereo partly drawn), the Activity result was “Not toxic”.

As to `C[C@H]1[C@@H]2[C@H]3CC[C@@H]4[C@@]5(C)CC[C@H](O[C@@H]6OC[C@H](O)[C@H](O)[C@H]6O[C@@H]6O[C@H](CO)[C@@H](O)[C@H](O)[C@H]6O)C(C)(C)[C@@H]5CC[C@@]4(C)[C@]3(C)CC[C@@]23CC[C@]1(C)OC3=O`, the Activity result is “Not toxic”.

`C[C@@H]1O[C@@H](O[C@H]2[C@H](O)[C@@H](O)[C@H](OC[C@H]3O[C@@H](OC(=O)[C@]45CCC(C)(C)C[C@H]4C4=CC[C@@H]6[C@@]7(C)CC[C@H](O[C@@H]8OC[C@H](O)[C@H](O)[C@H]8O)[C@@](C)(CO)[C@@H]7CC[C@@]6(C)[C@]4(C)CC5)[C@H](O)[C@@H](O)[C@@H]3O)O[C@@H]2CO)[C@H](O)[C@H](O)[C@H]1O`: the Activity entry is “Not toxic”.

Consider `CC1(C)CC[C@]2(C(=O)O)[C@H](O)C[C@]3(C)C(=CC[C@@H]4[C@@]5(C)CC[C@H](O[C@@H]6OC[C@H](O)[C@H](O)[C@H]6O)[C@@](C)(C=O)[C@@H]5CC[C@]43C)[C@@H]2C1`, for which the Activity entry is “Not toxic”.

`CC1(C)CC[C@]2(C(=O)O)[C@H](O)C[C@]3(C)C(=CC[C@@H]4[C@@]5(C)CC[C@H](O[C@@H]6OC[C@H](O)[C@H](O)[C@H]6O)[C@@](C)(CO)[C@@H]5CC[C@]43C)[C@@H]2C1`: the Activity entry was “Not toxic”.

Regarding `C[C@@H]1O[C@@H](O[C@H]2[C@H](O)[C@@H](O)[C@H](OC[C@H]3O[C@@H](OC(=O)[C@]45CCC(C)(C)C[C@H]4C4=CC[C@@H]6[C@@]7(C)CC[C@H](O[C@@H]8OC[C@H](O)[C@H](O)[C@H]8O[C@@H]8O[C@H](CO)[C@@H](O)[C@H](O)[C@H]8O)C(C)(C)[C@@H]7CC[C@@]6(C)[C@]4(C)CC5)[C@H](O)[C@@H](O)[C@@H]3O)O[C@@H]2CO)[C@H](O)[C@H](O)[C@H]1O`, the Activity entry is “Not toxic”.

Consider `CC1(C)CC[C@@]23CC[C@]4(C)[C@@](OC2=O)([C@@H]3C1)[C@H]1O[C@H]1[C@@H]1[C@@]2(C)CC[C@H](O[C@@H]3OC[C@H](O)[C@H](O)[C@H]3O[C@@H]3O[C@H](CO)[C@@H](O)[C@H](O)[C@H]3O)[C@@](C)(CO)[C@@H]2CC[C@]14C`, for which the Activity result is “Not toxic”.

For the compound `C[C@@H]1O[C@@H](O[C@H]2[C@H](O)[C@@H](O)[C@H](OC[C@H]3O[C@@H](OC(=O)[C@]45CCC(C)(C)C[C@H]4C4=CC[C@@H]6[C@@]7(C)CC[C@H](O[C@@H]8OC[C@H](O)[C@H](O)[C@H]8O[C@@H]8O[C@H](CO)[C@@H](O)[C@H](O)[C@H]8O)[C@@](C)(CO)[C@@H]7CC[C@@]6(C)[C@]4(C)CC5)[C@H](O)[C@@H](O)[C@@H]3O)O[C@@H]2CO)[C@H](O)[C@H](O)[C@H]1O`, the Activity entry was “Not toxic”.

For `CC1(C)CC[C@]2(C(=O)O)[C@H](O)C[C@]3(C)C(=CC[C@@H]4[C@@]5(C)CC[C@H](O[C@@H]6OC[C@H](O)[C@H](O)[C@H]6O[C@@H]6O[C@H](CO)[C@@H](O)[C@H](O)[C@H]6O)[C@@](C)(CO)[C@@H]5CC[C@]43C)[C@@H]2C1`, the Activity entry was “Not toxic”.

`CC1(C)CC[C@@]23C(=O)O[C@]4([C@@H]2C1)[C@H]1O[C@H]1[C@@H]1[C@@]2(C)CC[C@H](O[C@@H]5OC[C@H](O)[C@H](O)[C@H]5O)[C@@](C)(CO)[C@@H]2CC[C@@]1(C)[C@]4(C)C[C@H]3O`: the Activity result is “Not toxic”.

Regarding `CC1(C)CC[C@@]2(C(=O)O)C(=C3C=C[C@@H]4[C@@]5(C)CC[C@H](O[C@@H]6OC[C@H](O)[C@H](O)[C@H]6O)[C@@](C)(CO)[C@@H]5CC[C@@]4(C)[C@]3(C)C[C@H]2O)C1`, the Activity entry is “Not toxic”.

As to `CC1(C)CC[C@]2(C(=O)O[C@@H]3O[C@H](CO)[C@@H](O)[C@H](O)[C@H]3O)[C@H](O)C[C@]3(C)C(=CC[C@@H]4[C@@]5(C)CC[C@H](O[C@@H]6OC[C@H](O)[C@H](O)[C@H]6O)[C@@](C)(CO)[C@@H]5CC[C@]43C)[C@@H]2C1`, the Activity result is “Not toxic”.

For the compound `C[C@@H]1O[C@@H](O[C@H]2[C@H](O)[C@@H](O)[C@H](OC[C@H]3O[C@@H](OC(=O)[C@]45CCC(C)(C)C[C@H]4C4=CC[C@@H]6[C@@]7(C)CC[C@H](O[C@@H]8OC[C@H](O)[C@H](O)[C@H]8O)[C@@](C)(CO)[C@@H]7CC[C@@]6(C)[C@]4(C)C[C@H]5O)[C@H](O)[C@@H](O)[C@@H]3O)O[C@@H]2CO)[C@H](O)[C@H](O)[C@H]1O`, the Activity entry is “Not toxic”.

For the compound `C[C@@H]1O[C@@H](O[C@H]2[C@H](O)[C@@H](O)[C@H](OC[C@H]3O[C@@H](OC(=O)[C@]45CCC(C)(C)C[C@H]4C4=CC[C@@H]6[C@@]7(C)CC[C@H](O)[C@@](C)(CO)[C@@H]7CC[C@@]6(C)[C@]4(C)CC5)[C@H](O)[C@@H](O)[C@@H]3O)O[C@@H]2CO)[C@H](O)[C@H](O)[C@H]1O`, the Activity result is “Not toxic”.

`CC1(C)CC[C@]2(C(=O)O[C@@H]3O[C@H](CO[C@@H]4O[C@H](CO)[C@@H](O)[C@H](O)[C@H]4O)[C@@H](O)[C@H](O)[C@H]3O)[C@H](O)C[C@]3(C)C(=CC[C@@H]4[C@@]5(C)CC[C@H](O[C@@H]6OC[C@H](O)[C@H](O)[C@H]6O)[C@@](C)(CO)[C@@H]5CC[C@]43C)[C@@H]2C1`: the Activity result was “Not toxic”.

The term IC50 denotes the concentration needed to halve the response being measured.
